Results: ChEMBL document CHEMBL1147441, “A new series of potent oxindole inhibitors of CDK2” (Bioorg Med Chem Lett, 2004)

Assays:
[1] = tested on: SW480; assay: In vitro inhibition of SW480 (human colon cancer) cell proliferation.; type: functional, cell-based
In short: (§1)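 MTT-based proliferation assay run on tumour cells. IC50 values were taken from a single experiment.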

[2] = tested on: MDA-MB-435; assay: In vitro inhibition of MDA MB 435 (human breast cancer) cell proliferation.; type: functional, cell-based; in short: as §1
[3] = target: Cyclin-dependent kinase 2/cyclin E (Homo sapiens, UniProt P24941); assay: In vitro inhibition of recombinant Cyclin Dependent Kinase-2/Cyclin E.; type: protein-complex assay

Row | Structure (SMILES) | IC50 [1] | IC50 [2] | IC50 [3]
1 | COc1cc[nH]c1/C=C1\C(=O)Nc2ccc(F)c(C#C[C@H](C)O)c21 | 0.4 µM | 0.19 µM | 0.026 µM
2 | CNCC#Cc1c(F)ccc2c1/C(=C/c1[nH]ccc1OC)C(=O)N2 | 0.15 µM | 0.49 µM | 0.004 µM
3 | COc1cc[nH]c1/C=C1\C(=O)Nc2ccc(F)c(C#C[C@@H](N)[C@@H](C)O)c21 | 0.21 µM | 0.3 µM | 0.009 µM

Stronger by IC50 [1], values ahead:

Row | IC50 [1] | IC50 [2] | IC50 [3] | Structure (SMILES)
4 | 0.14 µM | 0.4 µM | – | COc1cc[nH]c1/C=C1\C(=O)Nc2ccc(F)c(C#C[C@@H](O)[C@@H](N)[C@@H](C)O)c21
5 | 0.04 µM | 0.031 µM | 0.002 µM | COc1cc[nH]c1/C=C1\C(=O)Nc2ccc(F)c(C#C[C@@H]3CCCN3)c21
